Assay results as given in ChEMBL document CHEMBL1145015, “Structure-activity relationships of 1,2,4-benzotriazine 1,4-dioxides as hypoxia-selective analogues of tirapazamine” (J Med Chem, 2003).

Experiments:
[1] = Intraexperimental difference between the hypoxic and aerobic cytotoxicity; type: functional
In short: (§1)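 Clonogenic SCCVII survival after 1 h drug exposure at 37 °C, either hypoxic (<200 ppm O2, 95% N2/5% CO2) or aerobic (95% air/5% CO2). Colonies of >50 cells counted after 10–14 days. HCR = aerobic C10 / hypoxic C10, with both values from the same experiment.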

[2] = Concentration required to reduce plating efficiency to 10 percent of controls, under aerobic conditions in mouse SCCVII tumor cells.; type: functional, SCC-7
In short: (§2)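 SCCVII cells plated in glass dishes (2×10^5 to 1×10^6 per dish) 1–2 days ahead. Drug freshly dissolved, given in complete medium for 1 h at 37 °C with shaking. Hypoxia (<200 ppm O2) by repeated evacuation/flushing with 95% N2 + 5% CO2; aerobic controls flushed with 95% air + 5% CO2. Cells washed, trypsinized, replated. Crystal violet stain after 10–14 days, >50-cell colonies scored. C10 is the concentration giving 10% of control plating efficiency.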

[3] = Concentration required to reduce plating efficiency to 10 percent of controls, under hypoxic conditions in mouse SCCVII tumor cells.; type: functional, SCC-7; in short: as §2
[4] = Intraexperimental ratio of hypoxic TPZ C10 to hypoxic BTO C10 in mouse SCCVII tumor cells.; type: functional, SCC-7
In short: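 Computed within each experiment from the clonogenic SCCVII assay (1 h drug exposure, hypoxia <200 ppm O2 by gas evacuation/flushing, colony counting after 10–14 days). RHT = C10 of TPZ under hypoxia divided by C10 of the analogue under hypoxia.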

SCC-7 [5] = assay: Inhibitory concentration against murine SCCVII cell line under hypoxic condition; type: functional, cell-based; details: Mus musculus
In short: (§3)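 SRB proliferation assay in 96-well plates. SCCVII (200 cells) or HT-29 (1000 cells) seeded in αMEM + 10% FCS with glucose (17 mM final) and 100 μM 2'-deoxycytidine, then attached for 3 h. Cells exposed for 4 h at 37 °C to 2-fold serial dilutions in triplicate, either oxic (20% O2, 5% CO2) or in an anaerobic chamber (<0.001% O2). After washing, cells grew for 5 (oxic) or 6 (anoxic) days before SRB staining. IC50 values are the mean of three independent experiments.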

SCC-7 [6] = assay: Inhibitory concentration against murine SCCVII cell line under aerobic condition; type: functional, cell-based; details: Mus musculus; in short: as §3
SCC-7 [7] = assay: Interexperimental ratio of hypoxic TPZ C10 to hypoxic BTO C10 using murine SCCVII cell line; type: functional, Mus musculus
HT-29 [8] = assay: Inhibitory concentration against human adenocarcinoma HT-29 cell line under hypoxic condition; type: functional, cell-based; in short: as §3
HT-29 [9] = assay: Inhibitory concentration against human adenocarcinoma HT-29 cell line under aerobic condition; type: functional, cell-based; in short: as §3
HT-29 [10] = assay: Interexperimental ratio of hypoxic TPZ C10 to hypoxic BTO C10 using human adenocarcinoma HT-29 cell line; type: functional
[11] = Interexperimental difference between the hypoxic and aerobic cytotoxicity using human adenocarcinoma HT-29 cell line; type: functional
[12] = Interexperimental difference between the hypoxic and aerobic cytotoxicity using murine SCCVII cell line; type: functional, SCC-7
[13] = Intraexperimental difference between the hypoxic and aerobic cytotoxicity in mouse SCCVII tumor cells; type: functional, SCC-7; in short: as §1
[14] = Partition coefficient (logP); type: physicochemical; details: octanol/water
In short: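 Octanol/water partition at pH 7.4, measured by low-volume shake flask. Drug in both the octanol and buffer phases quantified by HPLC.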

CCCCS(=O)(=O)c1cccc2c1[n+]([O-])nc(N)[n+]2[O-]
HCR [1]: 21.1 | C10 [2]: 175 µM | C10 [3]: 8.31 µM | RHT [4]: 1.2

CCN(CC)c1ccc2c(c1)[n+]([O-])c(N)n[n+]2[O-]
C10 [2]: >1269 µM | C10 [3]: >50.8 µM | RHT [4]: <0.2

Nc1n[n+]([O-])c2ccc(Cl)cc2[n+]1[O-]
IC50 (SCC-7 [5]): 980 nM | IC50 (SCC-7 [6]): 21.1 µM | RHT (SCC-7 [7]): 2.4 | IC50 (HT-29 [8]): 1300 nM | IC50 (HT-29 [9]): 41.2 µM | RHT (HT-29 [10]): 4.1 | HCR [11]: 33 | HCR [12]: 22.5 | C10 [2]: 140 µM | C10 [3]: 6.47 µM | RHT [4]: 1.6 | HCR [13]: 21.6

CN(C)c1ccc2c(c1)[n+]([O-])nc(N)[n+]2[O-]
HCR [1]: 13.3 | C10 [2]: 3159 µM | C10 [3]: 237 µM | RHT [4]: 0.043

COc1ccc2c(c1)[n+]([O-])c(N)n[n+]2[O-]
C10 [3]: 127 µM | RHT [4]: 0.08

CN(C)c1cccc2c1[n+]([O-])c(N)n[n+]2[O-]
IC50 (SCC-7 [5]): 12200 nM | IC50 (SCC-7 [6]): 2.1 µM | RHT (SCC-7 [7]): 0.2 | IC50 (HT-29 [8]): 23300 nM | IC50 (HT-29 [9]): 4.2 µM | RHT (HT-29 [10]): 0.2 | HCR [11]: 0.18 | HCR [12]: 0.18 | C10 [2]: 30.5 µM | C10 [3]: 25.8 µM | RHT [4]: 0.39 | HCR [13]: 1.2

CCN(CC)c1cccc2c1[n+]([O-])c(N)n[n+]2[O-]
HCR [1]: 0.87 | C10 [2]: 58.7 µM | C10 [3]: 67.7 µM | RHT [4]: 0.15

Nc1n[n+]([O-])c2cc(Cl)ccc2[n+]1[O-]
logP [14]: 0.46 | IC50 (SCC-7 [5]): 610 nM | IC50 (SCC-7 [6]): 12.2 µM | RHT (SCC-7 [7]): 3.9 | IC50 (HT-29 [8]): 730 nM | IC50 (HT-29 [9]): 19.8 µM | RHT (HT-29 [10]): 7.2 | HCR [12]: 20.4 | C10 [2]: 271 µM | C10 [3]: 9.48 µM | RHT [4]: 1.1 | HCR [13]: 28.6

CN(C)c1ccc2c(c1)[n+]([O-])c(N)n[n+]2[O-]
HCR [1]: <1 | C10 [2]: 440 µM | C10 [3]: >440 µM | RHT [4]: <0.023

COc1ccc2c(c1)[n+]([O-])nc(N)[n+]2[O-]
HCR [1]: 100 | C10 [2]: 1934 µM | C10 [3]: 19.3 µM | RHT [4]: 0.53

Cc1cccc2c1[n+]([O-])nc(N)[n+]2[O-]
logP [14]: 0.24 | HCR [1]: 102.9 | C10 [2]: 2538 µM | C10 [3]: 24.7 µM | RHT [4]: 0.41

CCN(CC)c1cccc2c1[n+]([O-])nc(N)[n+]2[O-]
logP [14]: 0.82 | HCR [1]: 16.7 | C10 [2]: 1904 µM | C10 [3]: 114 µM | RHT [4]: 0.089

Cc1ccc2c(c1)[n+]([O-])nc(N)[n+]2[O-]
logP [14]: 0.13 | HCR [1]: 125 | C10 [2]: 2031 µM | C10 [3]: 16.2 µM | RHT [4]: 0.63

Nc1n[n+]([O-])c2cccc(Cl)c2[n+]1[O-]
logP [14]: 0.07 | HCR [1]: 1.4 | C10 [2]: 10.2 µM | C10 [3]: 7.46 µM | RHT [4]: 1.4

CCCCS(=O)(=O)c1ccc2c(c1)[n+]([O-])c(N)n[n+]2[O-]
HCR [1]: <6.3 | C10 [2]: <102 µM | C10 [3]: 16.2 µM | RHT [4]: 0.63

CS(=O)(=O)c1ccc2c(c1)[n+]([O-])c(N)n[n+]2[O-]
HCR [1]: <10.5 | C10 [2]: <274 µM | C10 [3]: 26.1 µM | RHT [4]: 0.39

Nc1n[n+]([O-])c2c(C(F)(F)F)cccc2[n+]1[O-]
logP [14]: 0.53 | HCR [1]: 112.5 | C10 [2]: 626 µM | C10 [3]: 5.56 µM | RHT [4]: 1.8

Nc1n[n+]([O-])c2ccc(C(F)(F)F)cc2[n+]1[O-]
HCR [1]: 13.3 | C10 [2]: 110 µM | C10 [3]: 8.23 µM | RHT [4]: 1.2

Nc1n[n+]([O-])c2ccc(F)cc2[n+]1[O-]
HCR [1]: 11.2 | C10 [2]: 114 µM | C10 [3]: 10.2 µM | RHT [4]: 1

Nc1n[n+]([O-])c2cc(F)ccc2[n+]1[O-]
IC50 (SCC-7 [5]): 1100 nM | IC50 (SCC-7 [6]): 17.6 µM | RHT (SCC-7 [7]): 2.2 | IC50 (HT-29 [8]): 1870 nM | IC50 (HT-29 [9]): 47.8 µM | RHT (HT-29 [10]): 2.8 | HCR [11]: 21.7 | HCR [12]: 19.3 | C10 [2]: 381 µM | C10 [3]: 5.41 µM | RHT [4]: 1.9 | HCR [13]: 70.3

Cc1ccc2c(c1)[n+]([O-])c(N)n[n+]2[O-]
logP [14]: 0.21 | IC50 (SCC-7 [5]): 5600 nM | IC50 (SCC-7 [6]): 217 µM | RHT (SCC-7 [7]): 0.4 | IC50 (HT-29 [9]): 469 µM | RHT (HT-29 [10]): 0.4 | HCR [12]: 42.6 | C10 [2]: 2901 µM | C10 [3]: 17.4 µM | RHT [4]: 0.58 | HCR [13]: 166.7

CS(=O)(=O)c1ccc2c(c1)[n+]([O-])nc(N)[n+]2[O-]
logP [14]: -1.15 | HCR [1]: 7.9 | C10 [2]: 251 µM | C10 [3]: 31.7 µM | RHT [4]: 0.32

Nc1n[n+]([O-])c2c(Cl)cccc2[n+]1[O-]
logP [14]: 0.17 | IC50 (SCC-7 [5]): 450 nM | IC50 (SCC-7 [6]): 8.2 µM | RHT (SCC-7 [7]): 5.2 | IC50 (HT-29 [8]): 550 nM | IC50 (HT-29 [9]): 7.7 µM | RHT (HT-29 [10]): 9.6 | HCR [12]: 15.9 | C10 [2]: 102 µM | C10 [3]: 2.58 µM | RHT [4]: 3.9 | HCR [13]: 39.4

CN(C)c1cccc2c1[n+]([O-])nc(N)[n+]2[O-]
HCR [1]: 17.6 | C10 [2]: 2769 µM | C10 [3]: 157 µM | RHT [4]: 0.065

CCN(CC)c1ccc2c(c1)[n+]([O-])nc(N)[n+]2[O-]
C10 [2]: > 725 µM | C10 [3]: >72.5 µM | RHT [4]: <0.14

CCCCS(=O)(=O)c1ccc2c(c1)[n+]([O-])nc(N)[n+]2[O-]
HCR [1]: >11.5 | C10 [2]: >89.6 µM | C10 [3]: 7.76 µM | RHT [4]: 1.3

Cc1cccc2c1[n+]([O-])c(N)n[n+]2[O-]
HCR [1]: <10 | C10 [2]: < 381 µM | C10 [3]: 38.1 µM | RHT [4]: 0.27

COc1cccc2c1[n+]([O-])c(N)n[n+]2[O-]
HCR [1]: 0.83 | C10 [2]: 47.9 µM | C10 [3]: 58 µM | RHT [4]: 0.18

Nc1n[n+]([O-])c2cccc(F)c2[n+]1[O-]
HCR [1]: <7.5 | C10 [2]: <76.1 µM | C10 [3]: 10.2 µM | RHT [4]: 1
